Measured values as given in the array DNA melting data of Ke et al. (doi:10.1101/2024.01.08.574731).

How the values were obtained:
[1] = folding enthalpy; higher = less favourable; fluorescence melt of hairpins on a sequencing array, two-state fit; settings: sodium 0.088 M
How it was run: (§1)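 Library hairpins on a sequenced MiSeq flow cell carried annealed Cy3 and quencher oligos, and their Cy3 fluorescence was imaged in 50 mM Na-HEPES pH 8.0 with 25 mM NaCl, in 2.5 °C steps up to 60 °C. Signals were normalised to Cy3 before quenching and to control constructs. Melting temperature and folding enthalpy were obtained from bootstrapped two-state fits, combined by inverse-variance weighting across four replicates, and the fitted temperatures were then raised by 9.35 °C to match UV melts.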

[2] = melting temperature; fluorescence melt of hairpins on a sequencing array, two-state fit, raised by 9.35 °C to match UV melts; settings: sodium 0.088 M
How it was run: as §1

| Sequence | folding enthalpy [1] [kcal/mol] | Tm [2] [°C] |
| --- | --- | --- |
| GCCATACGAAAGTAGGGC (((.(((....))).))) | -38 | 60.5 |
| GCTCCGGCGAAAGCCAGC (((..(((....)))))) | -11.2 | 32.6 |
| GCGGTTGTCCGC ((((....)))) | -23.5 | 58.6 |
| GGTGATGGAAACATCGCC ((.((((....)))).)) | -45.2 | 55.6 |
| GCTATGAAAATAGC (((((....))))) | -23.4 | 47.9 |
| GTTCAGCCGAAAGGCAAC (((..(((....)))))) | -7.39 | 31.4 |
| GATCCGCGGACGGATC ((((((....)))))) | -37.5 | 56.2 |
| GGACTTGCGAAAGCATCC (((..(((....)))))) | -9.43 | 26.3 |
| GACTAGACGAAAGTCGTC (((..(((....)))))) | -13 | 38.9 |
| GTCTTTCCGAAAGGAGAC (((..(((....)))))) | -10.6 | 29.2 |
| GGGCGCGAAAGCGAGCCC ((((((....)))..))) | -16.7 | 66.2 |
| GCAAACGAAAGTTATTGC ((((((....)))..))) | -18.5 | 31.7 |
| GCGATAGTCGC ((((...)))) | -14 | 52.5 |
| GTATAGCCGAAAGGCTAC (((..(((....)))))) | -7.94 | 36.4 |
| GTGTGCGGAAACGTACGC (.((.((....)).)).) | -27.3 | 48 |
| GCTGTCGCGAAAGCGAGC (((..(((....)))))) | -8.75 | 41.8 |
| GGGGTCGAAAGACGGCCC ((((((....)))..))) | -22.1 | 48.9 |
| GATGACGAAAGTCTTATC ((((((....)))..))) | -12.4 | 25.5 |
| GGAAGGCGAAAGCCATCC (((.(((....))).))) | -21.1 | 53.3 |
| GCAGTACGAAAGTATTGC (((.(((....))).))) | -45.2 | 52.8 |
| GCACTCGGAAACAAGTGC (((((.(....).))))) | -29.3 | 46.3 |
| GCCACCGAAAGGTTGGGC ((((((....)))..))) | -20.8 | 52.6 |
| GTGCACGGAAACGTGCGC (.(((((....))))).) | -14.7 | 63.9 |

| Sequence | folding enthalpy [1] [kcal/mol] | Tm [2] [°C] |
| --- | --- | --- |
| GGAGCAGAAATGCTCC ((((((....)))))) | -36.9 | 62.3 |
| GATCCCATTCGGGATC ((((((....)))))) | -38.7 | 62.1 |
| GATCGTTCTTACGATC ((((((....)))))) | -40.6 | 56.3 |
| GTTTTAACGAAAGTTAAC (((..(((....)))))) | -14.7 | 27 |
| GACGCCGAAAGGCCGGTC ((((((....)))..))) | -15 | 42.6 |
| GCTTCAACGAAAGTTAGC (((..(((....)))))) | -18.7 | 30.9 |
| GTTCCCCGAAAGGGTAAC (((.(((....))).))) | -19.9 | 40.9 |
| GCGCTTCGAAAGAATCGC (((.(((....))).))) | -41.3 | 51.8 |
| GATCTAGAGTTAGATC ((((((....)))))) | -24 | 37.7 |
| GATCGGTGGCCGATC ((((((...)))))) | -33.8 | 55.9 |
| GCCGACGAAAGTCCGGGC ((((((....)))..))) | -24.4 | 53 |
| GTATCTCGAAAGAGCTAC (((.(((....))).))) | -21.8 | 36 |
| TGTACGAAAGTACA (((((....))))) | -14.6 | 54.7 |
| CGCGGAATGGTCCGCG ((((((....)))))) | -30.2 | 69 |
| GAAGGCGAAAGCCCTTC ((((((....))).))) | -15.3 | 52.1 |
| GCTGCAGGAAACTGTGGC ((..(((....)))..)) | -25.8 | 46.5 |
| CGAGGCGGAAACGCATCG (((.(((....))).))) | -37 | 64.2 |
| GATCTTTAATAAGATC ((((((....)))))) | -31.1 | 40.9 |
| GTTCTTGGAAACAAGAGC (.(((((....))))).) | -19.6 | 41.5 |
| GCACCGCGAAAGCCCTGC (((..((....))..))) | -7.23 | 28.2 |
| GGGGCTGGAAACAGCCTC (.(((((....))))).) | -14.4 | 59.8 |
| GATCCGCCATCGGATC ((((((....)))))) | -37 | 57.4 |
| GGCTACGAAAGTAAAGCC ((((((....)))..))) | -32.5 | 50.5 |

| Sequence | folding enthalpy [1] [kcal/mol] | Tm [2] [°C] |
| --- | --- | --- |
| GACCCCCGAAAGGGTGTC (((.(((....))).))) | -25 | 51.8 |
| GGATGCGAAAGCAAGTCC ((((((....)))..))) | -13.7 | 35.5 |
| GTGCGACGAAAGTCACAC (((.(((....))).))) | -43.9 | 54.3 |
| GGTGTTGGAAACAATGCC ((..(((....)))..)) | -21 | 41.8 |
| GTGTGCCGAAAGGCCAC (((.(((....)))))) | -20.6 | 63.8 |
| GGATCGGCGAAAGCCTCC (((..(((....)))))) | -11.1 | 28.4 |
| GATCTAGTTGTAGATC ((((((....)))))) | -28.2 | 41.2 |
| GAGAAGCGAAAGCTCTC (((.(((....)))))) | -20.1 | 50.2 |
| GGCTTGCCGAAAGGCGCC (((..(((....)))))) | -14 | 55.8 |
| GGAGCCGAAAGGCTTTCC ((((((....)))..))) | -7.92 | 43.8 |
| GCCCGCCGAAAGGCCGGC (((.(((....))).))) | -19.4 | 64.8 |
| GCTACTGGAAACAGTGGC ((.((((....)))).)) | -38.3 | 51.7 |
| GTTGTCGAAAGACCCAAC ((((((....)))..))) | -11.1 | 26.6 |
| GCTGCCGAAAGGCTAAGC ((((((....)))..))) | -16.8 | 53.8 |
| GTTTTCGAAAGAATAAC ((((((....))).))) | -12.9 | 31.2 |
| GCAAAGACGAAAGTCTGC (((..(((....)))))) | -15.7 | 50.2 |
| GTAGGGGGAAACCCTTGC (.(.(((....))).).) | -13.2 | 31.9 |
| GGCTCTCGAAAGAGTGCC (((.(((....))).))) | -49.1 | 58.1 |
| GGGGGTCGAAAGACGCCC (((.(((....))).))) | -21.5 | 68.7 |
| GTGAGCGGAAACGTTCGC (.((.((....)).)).) | -27.8 | 43.9 |
| GATGACGAAAGTCGATC ((((((....))).))) | -18.8 | 45.2 |
| GTTCGCGAAAGCGCCAAC ((((((....)))..))) | -8.24 | 25.6 |
| GGTCCGGGAAACCGGGTC (..((((....))))..) | -12.7 | 47.6 |

| Sequence | folding enthalpy [1] [kcal/mol] | Tm [2] [°C] |
| --- | --- | --- |
| GACTACGAAAGTAAAGTC ((((((....)))..))) | -23.3 | 36.5 |
| GCGGTCGACCGC ((((....)))) | -38.5 | 67.7 |
| GTGTTTTCGAAAGAACAC (((..(((....)))))) | -32.9 | 38.3 |
| GTCTACGGAAACGTGGAC (((.(((....))).))) | -39.8 | 53.1 |
| GCCATCGAAAGATACGGC ((((((....)))..))) | -26.4 | 41.5 |
| GTCATTGAAAAATGAC ((((((....)))))) | -38.6 | 51.9 |
| GTGTCAGGAAACTGACGC (.(((((....))))).) | -40.5 | 55.4 |
| GCGTTTCGAAAGAAGCGC (((.(((....))).))) | -37.9 | 63.1 |
| GCGGGGGCCGC ((((...)))) | -9.27 | 62.1 |
| GCCATCGGAAACGATGAC (.(((((....))))).) | -16 | 48.6 |
| GCAGCGCGAAAGCCCAGC ((.(.((....)).).)) | -10.9 | 28.1 |
| GACCGCGAAAGCGAGGTC ((((((....)))..))) | -19.2 | 56.6 |
| GATTGGGGAAACCCGATC (((.(((....))).))) | -35 | 48.8 |
| GGACCCGAAAGGGTTCC ((((((....))).))) | -16.8 | 59.7 |
| GCTCGTGGAAACATGGGC ((.(.((....)).).)) | -17.1 | 42.9 |
| GGAGTCTCGAAAGAGTCC (((..(((....)))))) | -20.1 | 41.7 |
| GCGTGAGGAAACTCGTGC ((..(((....)))..)) | -28.7 | 38.9 |
| GGGAGCCCGAAAGGGCCC (((..(((....)))))) | -10.7 | 58.8 |
| GTGCCCGAAAGGGGTCAC ((((((....)))..))) | -15.7 | 48.6 |
| GGATTGGGAAACTAATCC (((((.(....).))))) | -33.9 | 43.5 |
| GGGTCCGGAAACGGGCTC (.(.(((....))).).) | -21.3 | 50.5 |
| GATCATCGTCATGATC ((((((....)))))) | -32.4 | 45.4 |
| GATCGCACTGGCGATC ((((((....)))))) | -34 | 68.2 |
